Assay results as given in PubChem BioAssay.
Records with an inconclusive call do not appear.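 The calls were made as follows, unless noted: active = viability at or below 27.92% in each of two runs, the all-compound median minus 4 SD; inconclusive = no clear call, values can overlap the other calls; inactive = the rest.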

How the values were obtained:
[1] = S. cerevisiae growth inhibition in permissive medium (OD615), pilot counter-assay for S. cerevisiae lifespan shortening project, permissive growth control (AID 705;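 active = growth inhibition above 25% in both replicates, a cutoff set 3 SD above the mean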); conditions: OD615, 24 h, at 10 µM, stronger effect = higher value
Procedure, shortened: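 Timing: 24 h exposure, 30 °C / Material: Saccharomyces cerevisiae strain carrying genetically modified DeaD replicative-lifespan system / Signal: OD at 615 nm / Compound: 10 µM single dose, 0.25% DMSO / Medium: SC raffinose/galactose permissive medium / Evaluation: reduction in yeast growth (OD615)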

[2] = S. cerevisiae growth inhibition in restrictive medium, OD615, pilot screen, restrictive growth control, yeast lifespan reduction project (AID 706;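 active = growth inhibition above a set limit, 3 SD over mean compound inhibition, in both replicates, cut at about 43% in these data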;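 also: modified DeaD lifespan yeast strain shifted to restrictive glucose medium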); conditions: OD615, 48 h, at 10 µM, stronger effect = higher value
Procedure, shortened: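 System: Engineered S. cerevisiae DeaD strain | Detection: OD615 | Buffer or medium: CSMM-D glucose medium | Doses: 10 µM compound, 0.25% DMSO | Timing: 4 h pre-growth plus 48 h compound exposure, 30 °C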

[3] = doxorubicin toxicity protection in MRP-1 cells – H69AR cells, CellTiter-Glo, duplicate, MRP-1 activator project, pilot screen (AID 807;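 active = viability increase at or above a cutoff of the median across tested compounds plus 3 SD, cut at about 8.5% in these data, passing the limit was not always enough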;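 also: compound pretreatment 18-22 h then 72 h combined with doxorubicin; 0% = doxorubicin alone and 100% = vehicle without doxorubicin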); conditions: H69AR viability with doxorubicin, CellTiter-Glo luminescence; at 10 µM; stronger effect = higher value
[4] = viability of HCT116 without oncogenic beta-catenin – human colon tumor cells, pilot screen (AID 823;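 active = cell viability at or below a set limit in both duplicate runs, the limit being the all-compound median minus 4 SD, cut at about 23% in these data, passing the limit was not always enough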;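 also: 0% = wells killed by 20 µM Hyamine and 100% = untreated DMSO cell wells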); conditions: HCT116 beta-catenin knockout viability, CellTiter-Glo, 60 h; at 10 µM; stronger effect = lower value
[5] = viability of PTEN-null HCT116 cells – cell-based, HCT116 clonal line, CellTiter-Glo, pilot screen (AID 824); conditions: HCT116 PTEN-deleted viability, 60 h, at 10 µM, stronger effect = lower value;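 also: 0% = 20 µM Hyamine control and 100% = vehicle cell control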
[6] = RAM pathway blockade in budding yeast – dse1pr::URA3 reporter, 5-FOA selection, pilot screen (AID 869;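 active = inhibition over a set limit, the all-compound mean plus 3 SD, in both replicate runs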;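 also: 0% = DMSO wells with no growth and 100% = 10 µM 1-NA-PP1 with full growth; RAM network block rescues cells from 5-FOA so hits raise OD615 growth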); conditions: S. cerevisiae dse1pr::URA3 5-FOA growth, OD615, 2 d; at 10 µM; stronger effect = higher value; strain carries analog-sensitive mutant Cbk1 kinase
[7] = RAM signaling pathway blockade in yeast – S. cerevisiae, Pdr1DBD-CYC8 efflux-inhibited sensitized strain, primary screen (AID 1298;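 active = RAM network inhibition above 8.4% in each of two replicates, 3 SD over the compound average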;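 also: 0% = DMSO untreated cells without growth and 100% = 10 µM 1-NA-PP1 full growth; higher means more yeast growth rescued from 5-FOA killing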); conditions: S. cerevisiae cbk1-as DSE1-URA3 strain, 5-FOA growth OD615, 2 d; at 50 µM; stronger effect = higher value

CCOC(=O)CCSCC(=O)Nc1nnc(C)s1
inactive: growth inhibition [1] -1.14% | growth inhibition [2] -0.57% | viability increase [3] 0.86% | viability [4] 113% | viability [5] 100% | inhibition [6] 0.55% | RAM network inhibition [7] 3.07%

COc1ccc(O)c(-c2[nH]ncc2C(=O)c2ccccc2C)c1
inactive: growth inhibition [1] -7.88% | growth inhibition [2] -5.12% | viability increase [3] -0.59% | viability [4] 100% | viability [5] 98.5% | inhibition [6] -0.045% | RAM network inhibition [7] -0.67%

CC1CCCC(NC(=O)c2ccc3c(c2)N(Cc2ccccc2)C(=O)CS3=O)C1C (stereo not drawn)
inactive: growth inhibition [1] 0.145% | growth inhibition [2] 4.42% | viability increase [3] -3.1% | viability [4] 70.8% | viability [5] 62.5% | inhibition [6] 0.69% | RAM network inhibition [7] 5.92%

Cc1cc(Nc2cc(F)ccc2C)n2nc(C)nc2n1
inactive: growth inhibition [1] -12.4% | growth inhibition [2] -7.35% | viability increase [3] -2.3% | viability [4] 105% | viability [5] 95% | inhibition [6] 1.03% | RAM network inhibition [7] 6.29%

Cc1ccc(S(=O)(=O)Cc2ccc(C(=O)N3CCN(c4ccccn4)CC3)o2)cc1
inactive: growth inhibition [1] -6.39% | growth inhibition [2] -3.59% | viability increase [3] -4.22% | viability [4] 87.1% | viability [5] 79.8% | inhibition [6] 1.25% | RAM network inhibition [7] 3.12%

CC(NC(=O)C1CCCN(S(=O)(=O)c2cnc[nH]2)C1)c1ccccc1 (stereo not drawn)
inactive: growth inhibition [1] 2.1% | growth inhibition [2] 2.4% | viability increase [3] -0.99% | viability [4] 98.3% | viability [5] 97.4% | inhibition [6] -0.19% | RAM network inhibition [7] -0.35%

COc1ccc(-n2ncc3c(N4CCCCC4)ncnc32)cc1
inactive: growth inhibition [1] -12.2% | growth inhibition [2] 0.385% | viability increase [3] -3.57% | viability [4] 67.8% | viability [5] 57.1% | inhibition [6] 1.78% | RAM network inhibition [7] -1.99%

CCOC(=O)c1ccn(-c2nc(-c3ccco3)cc(C(F)(F)F)n2)n1
inactive: growth inhibition [1] -8.11% | growth inhibition [2] 6.16% | viability increase [3] 1.27% | viability [4] 106% | viability [5] 97.8% | inhibition [6] -0.505% | RAM network inhibition [7] 4.89%

Cn1c(C(=O)Nc2ccc3c(c2)OCCO3)cc2c(=O)n(C)c3ccccc3c21
inactive: growth inhibition [1] -14.2% | growth inhibition [2] -2.83% | viability increase [3] -7.31% | viability [4] 72.5% | viability [5] 64.3% | inhibition [6] 1.94% | RAM network inhibition [7] 4.95%

O=C(NCCc1ccccc1)C1CCN(S(=O)(=O)c2cccnc2)CC1
inactive: growth inhibition [1] -7.37% | growth inhibition [2] 0.25% | viability increase [3] -0.16% | viability [4] 104% | viability [5] 94.8% | inhibition [6] 1.88% | RAM network inhibition [7] 1.62%

COCCn1c(CN2CC(C)CC(C)C2)nc2c1c(=O)n(C)c(=O)n2C (stereo not drawn)
inactive: growth inhibition [1] 8.93% | growth inhibition [2] 9.36% | viability increase [3] 0.07% | viability [4] 90.4% | viability [5] 98.5% | inhibition [6] -0.14% | RAM network inhibition [7] -0.26%

Cc1ccccc1OCC(=O)Nc1ccccc1N1CCOCC1
inactive: growth inhibition [1] -1.63% | growth inhibition [2] 6.71% | viability increase [3] -5.31% | viability [4] 91.7% | viability [5] 84.7% | inhibition [6] 1.22% | RAM network inhibition [7] 6.55%

CN(C)CCNC(=O)c1ccc2c(c1)N(Cc1ccc(F)cc1)CCS2
inactive: growth inhibition [1] -2.46% | growth inhibition [2] 0.095% | viability increase [3] -6.05% | viability [4] 47.8% | viability [5] 55.1% | inhibition [6] 0.835% | RAM network inhibition [7] 0.57%

Cc1cccc(NC(=O)CN2C(=O)COc3ccc(Cl)cc32)c1C
inactive: growth inhibition [1] -3.47% | growth inhibition [2] -2.44% | viability increase [3] -0.9% | viability [4] 87.5% | viability [5] 85.8% | inhibition [6] 2.24% | RAM network inhibition [7] 4.67%

CCOC(=O)C1CCN(C(=O)C2c3ccccc3C(=O)N(C)C2c2ccc(OC)cc2)CC1 (stereo not drawn)
inactive: growth inhibition [1] -7.75% | growth inhibition [2] -16.1% | viability increase [3] -4.5% | viability [4] 76.3% | viability [5] 85.8% | inhibition [6] 2.1% | RAM network inhibition [7] 1.79%

CC(=O)NCCOc1c(C)cc(S(N)(=O)=O)cc1C
inactive: growth inhibition [1] 0.295% | growth inhibition [2] -6.93% | viability increase [3] -1.25% | viability [4] 92.4% | viability [5] 90.1% | inhibition [6] 0.43% | RAM network inhibition [7] 1.68%

CCOC(=O)c1nc2nc(C)cc(=O)n2[nH]1
inactive: growth inhibition [1] -14.5% | growth inhibition [2] -7.54% | viability increase [3] 0.46% | viability [4] 105% | viability [5] 97.7% | inhibition [6] 0.96% | RAM network inhibition [7] 4.54%

COc1cccc(-c2nc(C(N)=O)c3[nH]c(=O)n(-c4ccccc4)c3n2)c1OC
inactive: growth inhibition [1] -8.87% | growth inhibition [2] -8.02% | viability increase [3] -4.58% | viability [4] 99.4% | viability [5] 95.9% | inhibition [6] 3.04% | RAM network inhibition [7] -0.2%

Cc1ccc(/C(O)=C2\C(=O)C(=O)N(CCN(C)C)C2c2ccccc2F)cc1 (stereo not drawn)
inactive: growth inhibition [1] -10.5% | growth inhibition [2] -5.25% | viability increase [3] -2.92% | viability [4] 88.3% | viability [5] 87.1% | inhibition [6] -0.9% | RAM network inhibition [7] -1.02%

CN(C)c1cccc(NC(=O)Cc2ccc(F)cc2)c1
inactive: growth inhibition [1] -11.6% | growth inhibition [2] -21.4% | viability increase [3] -4.02% | viability [4] 85.4% | viability [5] 84.2% | inhibition [6] 1.14% | RAM network inhibition [7] 5.85%

CCOc1ccc(C(C)NC(=O)CCC(=O)O)cc1 (stereo not drawn)
inactive: growth inhibition [1] -4.12% | growth inhibition [2] -1.54% | viability increase [3] -1.24% | viability [4] 93.4% | viability [5] 89% | inhibition [6] 1.27% | RAM network inhibition [7] 0.68%

N#CC1=C(SCC(N)=O)NC(=O)CC1c1ccccc1Cl (stereo not drawn)
inactive: growth inhibition [1] -3.39% | growth inhibition [2] -17.1% | viability increase [3] -2.43% | viability [4] 98% | viability [5] 96.5% | inhibition [6] 0.635% | RAM network inhibition [7] -0.49%

CCCCn1nc(NC(=O)c2cccs2)c2cc3ccccc3nc21
inactive: growth inhibition [1] -22.7% | growth inhibition [2] -8.93% | viability increase [3] 1.45% | viability [4] 54.6% | viability [5] 48.3% | inhibition [6] 0.55% | RAM network inhibition [7] 4.61%

COc1ccc(C(=O)Nc2cc(-c3nn4c(C)nnc4s3)ccc2C)cc1
inactive: growth inhibition [1] 8.96% | growth inhibition [2] 33.2% | viability increase [3] -5.02% | viability [4] 98.3% | viability [5] 88.2% | inhibition [6] 1.27% | RAM network inhibition [7] 2.75%
